DENV2 CPE – protects cells from dengue virus 2 cytopathic effect | 350,000 compounds, 1.7% hits | DENV2-infected cells, cytopathic effect rescue, plate reader | CPE inhibition, % at 9.99 µM; in the data active = CPE inhibition above about 20%, passing the limit was not always enough; inconclusive = no clear call, values can overlap the other calls; tested in BHK-21 cells;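 also: 0% = median of neutral control wells and 100% = median of positive control wells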
Cneo AK release – Cryptococcus neoformans lysis via adenylate kinase release; C. neoformans lysis, adenylate kinase release luminescence, 4 h; normalised: neutral wells 0, clomiphene wells 100; lysis activity, % at 15 µM; 360,000 compounds, 0.2% hits;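 active = mean lysis activity across replicates of at least 80%, whatever share of replicates individually reach that level; inactive = mean lysis activity below 80%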
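Test system: log-phase Cryptococcus neoformans yeast cells; Quantity: yeast cell density of 5 × 10^6 cells/mL; Buffer or medium: YPD; Doses: single compound concentration per well; Timing: 4 h at 37 °C static, read 1 h later; Measured by: AK luminescence; Read-out basis: lysis from increased AK signal; Control set: Clomiphene as positive control.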
S100A4 inh HTS – S100A4-myosin IIA interaction inhibition; P26447; S100A4/TAMRA-MyoIIA peptide fluorescence polarization; inhibition, % at 10.7 µM; 360,000 compounds, 0.14% hits;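 active = mean inhibition of at least 70% across replicates, with every replicate also reaching that level; inconclusive = mean inhibition reaches 70% but some replicates fall short; inactive = mean inhibition below 70%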
Target sequence (P26447 whole entry, looked up): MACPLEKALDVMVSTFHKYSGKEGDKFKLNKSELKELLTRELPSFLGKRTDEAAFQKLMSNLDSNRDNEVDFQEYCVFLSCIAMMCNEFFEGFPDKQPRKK
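Material: S100A4 monomer protein | Medium: HEPES pH 7.2 with CaCl2, KCl, NaCl, DTT, Triton | Reagent: Labelled myosin peptide probe, 5 nM | Doses: One dose per compound | Times: 5 min incubation before reading | Benchmarks: Neutral control DMSO, positive control TFP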
Ecoli rRNA inh – inhibits bacterial ribosomal RNA function over humanized ribosomes. E. coli WT GFP vs humanized-ribosome RFP mutants, fluorescence, 24 h; stronger effect = lower value; DMSO median 0, no signal -100. GFP signal change (wild-type ribosome), % (concentration not given with the values). 350,000 compounds, 1.6% hits. AID 720706;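 active = significant combined selectivity score with lowered wild-type GFP, culture density cut under 30%, mutant RFP and density less affected; inactive = any of these conditions unmet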
PfHsp90 set2 – growth inhibition of yeast expressing Plasmodium Hsp90; S. cerevisiae expressing PfHsp90, BacTiter-Glo ATP, 48 h; yeast lacking PDR1 and PDR3 efflux regulators; inhibition, % at 9.4 µM; 310,000 compounds, 0.32% hits;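 active = every replicate shows inhibition above about 80%, whatever the replicate mean, limit read from the data; inconclusive = mean inhibition reaches the set limit but some replicate falls short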;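 also: 0% = DMSO neutral controls and 100% = 20 µM radicicol positive controls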
MLL AF4-AF9 inh – blocks AF4 peptide binding to human AF9; P42568; AlphaScreen, biotin-AF4 peptide binding to FLAG-AF9; inhibition, % at 10 µM; 350,000 compounds, 0.47% hits; AID 651704;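 active = every replicate reaching a set inhibition limit, whatever the replicate mean, cut at about 25% in these data; inconclusive = mean inhibition reaches that limit but some replicates miss it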;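 also: 0% = plate neutral control median and 100% = total signal loss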
* = called active by the depositor; ! = not active in a repeat. Compounds with a hit are over-represented: about 3.2% of the library has one in this group of screens.

What do the screens show for `COc1ccc(C(=O)/C=C/c2ccccc2)c(O)c1`?
DENV2 CPE: -12.7; Cneo AK release: -5.6; S100A4 inh HTS: -5.9; PfHsp90 set2: 23.4; MLL AF4-AF9 inh: 8.5

What do the screens show for `C[C@@H]1CN([C@@H](C)CO)C(=O)c2cc(-c3ccc(C#N)cc3)cnc2O[C@@H]1CN(C)C(=O)Nc1ccc(F)cc1`?
DENV2 CPE: 5.8; Cneo AK release: 91.7*; S100A4 inh HTS: -4.1; Ecoli rRNA inh: 0.3; MLL AF4-AF9 inh: 1.2

Results for COCC(=O)Nc1ccc2c(c1)C(=O)N(C)C[C@H](OC)[C@@H](C)CN(C(C)=O)[C@H](C)CO2 ?
DENV2 CPE: 3.7; Cneo AK release: 43.8; S100A4 inh HTS: 24.1; Ecoli rRNA inh: 4.4; MLL AF4-AF9 inh: 0.2

What do the screens show for `CCOc1nc(-c2ccccc2O)nc2ccccc12`?
DENV2 CPE: 1.9; S100A4 inh HTS: -0.3; Ecoli rRNA inh: 4.6; MLL AF4-AF9 inh: -6.6

How did O=S(=O)(NC1CCN(Cc2ccc(OCCO)cc2)CC1)c1cccc2cccnc12 do in these assays?
DENV2 CPE: 8.4; Cneo AK release: 7.8; S100A4 inh HTS: -7.3; MLL AF4-AF9 inh: 10.4

Results for CO[C@@H]1CC[C@H]2CCOc3ccc(C#N)cc3C(=O)N(C)C[C@H](C)C(=O)N(C)C[C@H]1O2 ?
DENV2 CPE: 2.1; Cneo AK release: 1.0; S100A4 inh HTS: -7.4; Ecoli rRNA inh: 3.4; MLL AF4-AF9 inh: 0.2

What do the screens show for `COc1ccc(C)cc1NC(=O)c1ccc(CN2CCc3ccccc3C2)cc1`?
DENV2 CPE: -2.4; Cneo AK release: 0.1; S100A4 inh HTS: -5.8; Ecoli rRNA inh: -23.6*; PfHsp90 set2: -6.3; MLL AF4-AF9 inh: -1.9

How did CO[C@H]1CN(C)C(=O)c2ccc(NC(C)=O)cc2OC[C@@H](C)N(C(=O)C2CCCCC2)C[C@@H]1C do in these assays?
DENV2 CPE: 7.0; Cneo AK release: -1.7; S100A4 inh HTS: 4.5; Ecoli rRNA inh: -0.7; MLL AF4-AF9 inh: 3.3

Results for COc1ccc2c3c([nH]c2c1)[C@H](CO)N(C(=O)c1ccc(F)cc1)CC31CN(C(=O)NC(C)C)C1 ?
DENV2 CPE: 6.9; S100A4 inh HTS: -24.5; Ecoli rRNA inh: 1.8; MLL AF4-AF9 inh: -18.6

How did C[C@@H]1CN([C@@H](C)CO)C(=O)c2c(c3ccccc3n2C)-c2ccccc2CO[C@H]1CN(C)Cc1ccc(O)cc1 do in these assays?
DENV2 CPE: 3.6; S100A4 inh HTS: 6.5; Ecoli rRNA inh: -4.8; MLL AF4-AF9 inh: 4.4

How did COC(=O)c1cc(C(=O)OC)n(Cc2ccc(F)cc2)c1C do in these assays?
DENV2 CPE: 7.7; Cneo AK release: 1.3; S100A4 inh HTS: 2.9; Ecoli rRNA inh: -40.5*; PfHsp90 set2: -6.2; MLL AF4-AF9 inh: 0.1

How did CCCNC(=O)Nc1ccc2c(c1)C(=O)N(C)C[C@H](OC)[C@H](C)CN(C)[C@H](C)CO2 do in these assays?
DENV2 CPE: 38.3*; Cneo AK release: -1.3; S100A4 inh HTS: 0.9; Ecoli rRNA inh: 1.8; MLL AF4-AF9 inh: -1.4

How did Cc1nc2ccc(C(=O)NC(C)(C)C)cn2c1N(C)C(=O)CCc1ccccc1 do in these assays?
DENV2 CPE: 34.5*; Cneo AK release: 0.0; S100A4 inh HTS: 0.3; Ecoli rRNA inh: -0.3; MLL AF4-AF9 inh: 2.8

What do the screens show for `C[C@H](CO)N1C[C@H](C)[C@H](CN(C)Cc2ccncc2)Oc2c(NC(=O)C3CC3)cccc2C1=O`?
DENV2 CPE: -0.1; Cneo AK release: 11.7; S100A4 inh HTS: 125.6*; Ecoli rRNA inh: 2.9; MLL AF4-AF9 inh: -5.0

Results for C[C@@H]1CCCCO[C@@H](CN(C)S(=O)(=O)c2cccs2)[C@H](C)CN([C@@H](C)CO)C(=O)c2cc(NC(=O)CCC(F)(F)F)ccc2O1 ?
DENV2 CPE: -2.8; Cneo AK release: 97.6*; S100A4 inh HTS: -10.0; Ecoli rRNA inh: -3.0; MLL AF4-AF9 inh: -4.0

How did COc1ccccc1N1CCN(C(=O)c2oc3ccc(F)cc3c2C)CC1 do in these assays?
DENV2 CPE: -2.2; Cneo AK release: 0.9; S100A4 inh HTS: 22.7; Ecoli rRNA inh: -36.4*; PfHsp90 set2: -31.5; MLL AF4-AF9 inh: -20.4

Results for Cc1cc(OCCn2cc(/C(N)=N/O)c3ccccc32)ccc1Cl ?
Cneo AK release: -2.0; S100A4 inh HTS: 0.0; Ecoli rRNA inh: -40.0*; PfHsp90 set2: 20.1

High-throughput results: PubChem BioAssay, Broad Institute
